These results are taken from ChEMBL document CHEMBL1123304 (J Med Chem, 1986).

Where only a bound is given, the exact number is not on record here.

For series [1], the species on record is Felis catus. Nature of the series: Compound was tested for potentiating the dopamine-induced hypotension in cats. The format is functional.
The subject of series [2] is Mus musculus. Nature of the series: Dose influencing (+/-) the spontaneous motility in mice, administered intraperitoneally (ip). The class given is functional. The procedure, abridged:
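CFLP male mice, 10/group. Spontaneous motility recorded in a circuit-closing apparatus, no amphetamine. Compounds given 15 or 30 min before testing. Vehicle controls. Minimum dose raising (+) or lowering (−) motility, ip.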

For series [3], the species on record is Mus musculus. As to the kind of experiment: Inhibitory activity against reserpine hypothermia in mice. The class given is functional. Summed up:
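Mice (male CFLP, 18–22 g, 10/group) given reserpine 1 mg/kg ip 3 h before testing. Rectal temperature read with a thermistor probe. Compounds given sc 15 or 30 min before testing. Minimum effective dose.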

Series [4] deals with Mus musculus. As to the kind of experiment: Inhibitory activity against tetrabenazine catalepsy in mice (sc). The format is functional.
The subject of series [5] is Mus musculus. As to the kind of experiment: Inhibition of tetrabenazine ptosis in mice (sc). The format is functional.
Series [6] in a line: Lethal effect was determined in mice. The format is ADME, organism-based. The conditions noted are these: mouse, in vivo. The procedure, abridged: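 Male CFLP (Swiss) mice, 18–22 g, dosed sc. Vehicle was physiological saline, with Tween-80 added for some compounds in this determination; controls received the solvent. LD50 in mg/kg determined.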
Series [7] has as its system Mus musculus. Nature of the series: Compound was evaluated for the dose influencing (+/-) the amphetamine induced motility in mice, administered intraperitoneally (ip). The class given is functional.
The species named for series [8] is Felis catus. Nature of the series: Compound was tested for potentiating the dopamine-induced hypotension in cats. The format is functional.
The species named for series [9] is Mus musculus. As to the kind of experiment: Amphetamine induced motility in mice. The format is functional.
Series [10] addresses Sodium-dependent dopamine transporter (Mus musculus) (UniProt Q61327). Nature of the series: Compound was evaluated for the inhibitory activity against Haloperidol catalepsy in mice. The class given is functional. Summed up: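 Male CFLP (Swiss) mice, 18–22 g, 10/group. Haloperidol 5 mg/kg ip, 60 min. Catalepsy tested on a vertical grid. Compounds given sc 15 or 30 min before testing, in saline or the listed vehicles. Controls received the vehicle. ED50 with range.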

The species entered for series [11] is Mus musculus. Nature of the series: Compound was evaluated for the inhibitory activity against Tetrabenazine ptosis in mice. The format is functional. The procedure, abridged:
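CFLP male mice, 18–22 g, 10/group. Tetrabenazine 35 mg/kg ip at −20 min. Ptosis rated by an observer blind to treatment. Compounds given sc 15 or 30 min beforehand. Controls received the vehicle. ED50 with range.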

The species entered for series [12] is Mus musculus. Nature of the series: Compound was evaluated for the inhibitory activity against tetrabenazine catalepsy in mice. The class given is functional. Summed up:
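Male CFLP (Swiss) mice, 18–22 g, 10/group. Tetrabenazine 25 mg/kg ip, 30 min before testing. Catalepsy scored on a vertical grid. Compounds given sc 15 or 30 min before testing. Controls received the vehicle. ED50 with range.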

Series [13] addresses Sodium-dependent dopamine transporter (Rattus norvegicus) (UniProt P23977). Nature of the series: Inhibitory activity against inducing stereotypy in rats. The class given is functional. The procedure, abridged: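 Male CFY (Sprague-Dawley) rats. Animals showing stereotypy were placed in an activity meter. Doses giving 5 times control motility were determined. Minimum effective dose, sc.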

Chain of Sodium-dependent dopamine transporter (Rattus norvegicus) (P23977 whole entry): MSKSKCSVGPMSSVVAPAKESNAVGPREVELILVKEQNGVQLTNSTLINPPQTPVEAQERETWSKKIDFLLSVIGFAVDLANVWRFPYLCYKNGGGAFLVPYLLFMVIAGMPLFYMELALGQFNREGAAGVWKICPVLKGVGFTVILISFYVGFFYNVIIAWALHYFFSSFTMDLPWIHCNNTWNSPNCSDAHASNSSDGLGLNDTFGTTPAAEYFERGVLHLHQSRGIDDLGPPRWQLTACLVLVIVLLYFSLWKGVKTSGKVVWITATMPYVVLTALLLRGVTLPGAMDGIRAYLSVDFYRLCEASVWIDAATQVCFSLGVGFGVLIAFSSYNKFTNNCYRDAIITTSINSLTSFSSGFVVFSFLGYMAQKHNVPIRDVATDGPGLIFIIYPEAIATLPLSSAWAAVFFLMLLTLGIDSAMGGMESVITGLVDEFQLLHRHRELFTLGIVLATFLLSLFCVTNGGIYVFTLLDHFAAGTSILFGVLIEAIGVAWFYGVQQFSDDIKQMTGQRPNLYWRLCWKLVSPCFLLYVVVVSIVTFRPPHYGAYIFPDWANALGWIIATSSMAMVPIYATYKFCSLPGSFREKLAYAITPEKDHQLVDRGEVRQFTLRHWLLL
Chain of Sodium-dependent dopamine transporter (Mus musculus) (Q61327 whole entry): as the sequence (P23977 whole entry) above, with S21P, A57V, A194S, H600R, L619V counted along it

Turning to `Cc1ccc(C2CN(C)Cc3c(N)cccc32)cc1` (stereo unspecified), the EDmin in the series listed under Felis catus [1] came to 0.2 mg/kg; in the series on Mus musculus [2], 15 mg/kg; in the series filed under Mus musculus [3], 2 mg/kg; in the series with Mus musculus [7], 10 mg/kg. Also, the figures for the ED50 with Mus musculus [4] and in the series with Mus musculus [5] were 1.6 mg/kg and approximately 1.2 mg/kg, respectively. In series [6], this molecule returned an LD50 of 800 mg/kg.
On to `CN1Cc2c(N)cccc2C(c2ccccc2)C1` (stereo unspecified) [NOMIFENSINE], for which the EDmin in the series listed under Felis catus [8] is 0.5 mg/kg; in the series filed under Mus musculus [9] it was more than 5 mg/kg; in the series on Mus musculus [2], 10 mg/kg. Besides, the LD50 in series [6] was determined as 336 mg/kg.
For the molecule `CN1Cc2c(NC(=O)OCCCl)cccc2C(c2ccccc2)C1` (stereo unspecified), the EDmin is 2 mg/kg in the series filed under Felis catus [1]; 5 mg/kg in the series listed under Mus musculus [9]; more than 20 mg/kg in the series with Mus musculus [2]; 20 mg/kg in the series listed under Mus musculus [3]; more than 20.5 mg/kg in [13]. In addition, the ED50 was 11 mg/kg in series [10], 2.5 mg/kg in the series filed under Mus musculus [11] and 9 mg/kg in the series listed under Mus musculus [12]. Besides, in series [6], the LD50 worked out at 160 mg/kg.
In the case of `CN1Cc2c(NC(=O)CCl)cccc2C(c2ccccc2)C1` (stereo unspecified), the EDmin in the series filed under Felis catus [1] was 1 mg/kg; in the series filed under Mus musculus [9], 10 mg/kg; in the series on Mus musculus [2], 20 mg/kg; in the series filed under Mus musculus [3] it was more than 30 mg/kg; in [13] it was 8 mg/kg. Also, the ED50 in series [10] was 10 mg/kg; in the series filed under Mus musculus [11] it was 3 mg/kg; in the series filed under Mus musculus [12], 10 mg/kg. The median lethal dose (LD50) in series [6] was found to be 94 mg/kg.
Turning to `CN1Cc2c(NC(=O)CCCl)cccc2C(c2ccccc2)C1` (stereo unspecified), the EDmin is 1 mg/kg in the series filed under Felis catus [1]; more than 15 mg/kg in the series listed under Mus musculus [9]; more than 30 mg/kg in the series on Mus musculus [2]; more than 30 mg/kg in the series listed under Mus musculus [3]; 20.5 mg/kg in [13]. Further, the values for the ED50 (in series [10]; in the series listed under Mus musculus [11]; in the series listed under Mus musculus [12]) were 19 mg/kg, 8.8 mg/kg and more than 30 mg/kg, respectively. In series [6], this molecule gave an LD50 of 89 mg/kg.
As to `CC(C)NCCC(=O)Nc1cccc2c1CN(C)CC2c1ccccc1` (stereo unspecified), the EDmin is 2 mg/kg in the series listed under Felis catus [1]; 160 mg/kg in the series listed under Mus musculus [9]; 160 mg/kg in the series on Mus musculus [2]; 200 mg/kg in the series listed under Mus musculus [3]; more than 83 mg/kg in [13]. For the same molecule, the ED50 in the series with Mus musculus [4] is 150 mg/kg; in the series on Mus musculus [5] it was approximately 125 mg/kg. In [6], this molecule came in with an LD50 of 900 mg/kg.
